Columns and labels:
[1] = Time from injection to 95% recovery of the twitch response at the ED95 dose in male Rhesus monkey.; assay type: functional, Cercopithecidae
Summary of the method: (§1)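 Anesthetized, ventilated male rhesus monkeys received sequential iv bolus doses with extensor digitorum twitch recorded. Onset is injection to peak twitch inhibition. Duration is injection to 95% twitch recovery. Values at the ED95 were read from plots of onset or duration vs dose. Means ± SE across animals.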

[2] = Time from injection to peak inhibition of twitch response at the ED95 dose in male Rhesus monkey.; assay type: functional, Cercopithecidae; summary of the method: as §1
[3] = Dose required for 95% suppression of the twitch response at the extensor digitorum in male Rhesus monkey.; assay type: functional, Cercopithecidae
Summary of the method: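 Adult male rhesus monkeys (8–15 kg) under ketamine (5 mg/kg i.m.) and pentobarbital (2–5 mg/kg iv) induction, then N2O 60%/O2 40%/halothane 0.5–1%, ventilated, core temperature 37–38 °C. Twitch of extensor digitorum was recorded after ≥20 min stable baseline. Sequential iv bolus doses from 0.03 to 6.4 mg/kg. Per-animal ED95 came from log-probability regression of dose vs % block. Other lines give the single dose tested with its % block.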

[4] = Selectivity index is changes in heart rate(cv dose) to the suppression of twitch response (ED95) in male Rhesus monkey; assay type: functional, Cercopithecidae
Summary of the method: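 Same anesthetized male rhesus preparation, with blood pressure, heart rate and EKG recorded alongside twitch during sequential iv doses up to 6.4 mg/kg. Cardiovascular threshold dose is the dose giving ≥10% change in heart rate or mean arterial pressure. Index = mean threshold dose / mean ED95 (extensor digitorum).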

[5] = Time from injection to peak inhibition of twitch response at a dose of 0.4 mg/kg in male Rhesus monkey was evaluated; assay type: functional, Cercopithecidae
Summary of the method: (§2)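 Single iv bolus of 0.2 or 0.4 mg/kg in anesthetized, ventilated male rhesus monkeys, with extensor digitorum twitch recorded. Onset taken from injection to peak twitch inhibition at the given dose. Means ± SE, N = number of animals.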

[6] = Time from injection to peak inhibition of twitch response at a dose of 0.2 mg/kg in male Rhesus monkey was evaluated; assay type: functional, Cercopithecidae; summary of the method: as §2
[7] = Time from injection to 95% recovery of twitch response at a dose of 0.4 mg/kg in male Rhesus monkey was evaluated
[8] = Time from injection to 95% recovery of twitch response at a dose of 0.2 mg/kg in male Rhesus monkey was evaluated
[9] = Cercopithecidae, read-out: ED95

| SMILES | Duration [1] [min] | Onset [2] [s] | ED95 [3, 9] [mg/kg] | Selectivity index [4] | Onset [5] [s] | Onset [6] [s] | Duration [7] [min] | Duration [8] [min] | ED95 [3] [mg/kg] |
| --- | --- | --- | --- | --- | --- | --- | --- | --- | --- |
| COc1cc2c(cc1OC)[C@@H](c1cc(OC)c(OC)c(OC)c1)[N@+](C)(CCCOC(=O)/C(Cl)=C/C(=O)OCCC[N@+]1(C)CCc3cc(OC)c(OC)cc3[C@H]1Cc1cc(OC)c(OC)c(OC)c1)CC2.[Cl-].[Cl-] | 3.7 |  |  |  |  |  |  |  |  |
| COc1cc2c(cc1OC)[C@H](c1cc(OC)c(OC)c(OC)c1)[N@@+](C)(CCCOC(=O)CCCCCCCC(=O)OCCC[N@+]1(C)CCc3cc(OC)c(OC)cc3[C@H]1Cc1cc(OC)c(OC)c(OC)c1)CC2.[Cl-].[Cl-] | 9.7 | 79 | 0.17 | 19 |  |  |  |  |  |
| COc1cc2c(cc1OC)C(c1cc(OC)c(OC)c(OC)c1)[N@+](C)(CCCOC(=O)/C=C/C(=O)OCCC[N@+]1(C)CCc3cc(OC)c(OC)cc3[C@H]1c1cc(OC)c(OC)c(OC)c1)CC2.[Cl-].[Cl-] (some centres not stated) | 25.5 | 114 | 1.55 | 0.65 |  |  |  |  |  |
| COc1cc2c(cc1OC)[C@H](c1cc(OC)c(OC)c(OC)c1)[N@@+](C)(CCCOC(=O)/C=C(\Cl)C(=O)OCCC[N@@+]1(C)CCc3cc(OC)c(OC)cc3[C@@H]1c1cc(OC)c(OC)c(OC)c1)CC2.[Cl-].[Cl-] |  |  |  | 1.5 |  |  |  |  |  |
| COc1cc2c(cc1OC)[C@H](c1cc(OC)c(OC)c(OC)c1)[N@@+](C)(CCCOC(=O)CCCCCCC(=O)OCCC[N@+]1(C)CCc3cc(OC)c(OC)cc3[C@H]1Cc1cc(OC)c(OC)c(OC)c1)CC2.[Cl-].[Cl-] | 10.9 | 117 | 0.067 | 12 |  |  |  |  |  |
| COc1cc2c(cc1OC)[C@H](c1cc(OC)c(OC)c(OC)c1)[N@@+](C)(CCCOC(=O)/C=C(\F)C(=O)OCCC[N@+]1(C)CCc3cc(OC)c(OC)c(OC)c3[C@H]1Cc1cc(OC)c(OC)c(OC)c1)CC2.[Cl-].[Cl-] | 10 | 85 | 0.077 | 21 |  |  |  |  |  |
| COc1cc2c(cc1OC)C(Cc1cc(OC)c(OC)c(OC)c1)[N@+](C)(CCCOC(=O)/C(Cl)=C/C(=O)OCCC[N@+]1(C)CCc3cc(OC)c(OC)cc3[C@H]1Cc1cc(OC)c(OC)c(OC)c1)CC2.[Cl-].[Cl-] (some centres not stated) | 7.1 | 96 | 0.079 | 20 |  |  |  |  |  |
| COc1cc2c(cc1OC)[C@H](c1cc(OC)c(OC)c(OC)c1)[N@@+](C)(CCCOC(=O)CCC(F)(F)C(=O)OCCC[N@+]1(C)CCc3cc(OC)c(OC)cc3[C@H]1Cc1cc(OC)c(OC)c(OC)c1)CC2.[Cl-].[Cl-] | 5.7 | 48 | 0.22 |  |  |  |  |  |  |
| COc1cc(CC2c3cc4c(cc3CC[N@@+]2(C)CCCOC(=O)/C(Cl)=C/C(=O)OCCC[N@+]2(C)CCc3cc5c(cc3[C@H]2Cc2cc(OC)c(OC)c(OC)c2)OCO5)OCO4)cc(OC)c1OC.[Cl-].[Cl-] (some centres not stated) | 2.4 | 27 | 0.62 | 1.3 |  |  |  |  |  |
| COc1cc2c(cc1OC)[C@H](c1cc(OC)c(OC)c(OC)c1)N(CCCOC(=O)/C=C(\Cl)C(=O)OCCC[N@+]1(C)CCc3cc(OC)c(OC)cc3[C@H]1Cc1cc(OC)c(OC)c(OC)c1)CC2.Cl.[Cl-] | 5.4 | 38 | 0.87 |  |  |  |  |  |  |
| COc1cc2c(cc1OC)[C@H](c1cc(OC)c(OC)c(OC)c1)[N@@+](C)(CCCOC(=O)CC(F)(F)C(=O)OCCC[N@+]1(C)CCc3cc(OC)c(OC)cc3[C@H]1Cc1cc(OC)c(OC)c(OC)c1)CC2.[Cl-].[Cl-] | 7.3 | 78 | 0.056 | 96 | 22 | 37 | 13 | 10.3 |  |
| COc1cc2c(cc1OC)C(c1cc(OC)c(OC)c(OC)c1)[N@+](C)(CCCOC(=O)/C(Cl)=C/C(=O)OCCC[N@+]1(C)CCc3cc(OC)c(OC)cc3[C@H]1c1cc(OC)c(OC)c(OC)c1)CC2.[Cl-].[Cl-] (some centres not stated) | 5.1 | 46 | 1.79 | 3.6 |  |  |  |  |  |
| COc1cc2c(cc1OC)[C@H](c1cc(OC)c(OC)c(OC)c1)[N@@+](C)(CCCOC(=O)C(F)(F)CC(=O)OCCC[N@+]1(C)CCc3cc(OC)c(OC)cc3[C@H]1Cc1cc(OC)c(OC)c(OC)c1)CC2.[Cl-].[Cl-] | 4.9 | 26 | 0.39 |  |  |  |  |  |  |
| COc1cc2c(cc1OC)[C@@H](c1cc(OC)c(OC)c(OC)c1)[N@+](C)(CCCOC(=O)/C=C(\Cl)C(=O)OCCC[N@+]1(C)CCc3cc(OC)c(OC)c(OC)c3[C@H]1Cc1cc(OC)c(OC)c(OC)c1)CC2 | 10 | 57 | 0.067 | 24 |  |  |  |  |  |
| COc1cc2c(cc1OC)[C@H](c1cc(OC)c(OC)c(OC)c1)[N@@+](C)(CCCOC(=O)CCCCCCCCC(=O)OCCC[N@+]1(C)CCc3cc(OC)c(OC)cc3[C@H]1Cc1cc(OC)c(OC)c(OC)c1)CC2.[Cl-].[Cl-] | 13.5 | 110 | 0.2 |  |  |  |  |  |  |
| COc1cc2c(cc1OC)[C@H](c1cc(OC)c(OC)c(OC)c1)[N@@+](C)(CCCOC(=O)CC(F)(F)C(=O)OCCC[N@+]1(C)CCc3cc(OC)c(OC)c(OC)c3[C@H]1Cc1cc(OC)c(OC)c(OC)c1)CC2.[Cl-].[Cl-] | 14 | 217 | 0.04 | 60 |  |  |  |  |  |
| COc1cc2c(cc1OC)[C@H](c1cc(OC)c(OC)c(OC)c1)[N@@+](C)(CCCOC(=O)/C=C(\F)C(=O)OCCC[N@+]1(C)CCc3cc(OC)c(OC)cc3[C@H]1Cc1cc(OC)c(OC)c(OC)c1)CC2.[Cl-].[Cl-] | 4.4 | 66 | 0.137 | 37 |  |  |  |  |  |
| COc1cc2c(cc1OC)[C@H](c1cc(OC)c(OC)c(OC)c1)[N@@+](C)(CCCOC(=O)CCCCC(=O)OCCC[N@+]1(C)CCc3cc(OC)c(OC)cc3[C@H]1Cc1cc(OC)c(OC)c(OC)c1)CC2.[Cl-].[Cl-] | 13 | 75 | 0.136 |  |  |  |  |  |  |
| COc1cc2c(cc1OC)[C@@H](Cc1cc(OC)c(OC)c(OC)c1)[N@+](C)(CCCOC(=O)/C(Cl)=C/C(=O)OCCC[N@+]13CCc4cc(OC)c(OC)cc4[C@H]1c1cc(OC)c(OC)cc1CC3)CC2.[Cl-].[Cl-] | 5.2 | 94 | 0.078 | 5 |  |  |  |  |  |
| COc1ccc([C@@H]2c3cc(OC)c(OC)cc3CC[N@@+]2(C)CCCOC(=O)CC(F)(F)C(=O)OCCC[N@+]2(C)CCc3cc(OC)c(OC)cc3[C@H]2Cc2cc(OC)c(OC)c(OC)c2)cc1OC.[Cl-].[Cl-] | 3.9 | 55 | 0.06 |  |  |  |  |  |  |
| COc1cc2c(cc1OC)[C@H](c1cc(OC)c(OC)c(OC)c1)[N@@+](C)(CCCOC(=O)/C=C(\Cl)C(=O)OCCC[N@+]13CCc4cc(OC)c(OC)c(OC)c4[C@H]1Cc1cc(OC)c(OC)c(OC)c1C3)CC2.[Cl-].[Cl-] | 4.5 | 28 | 0.8 |  |  |  |  |  |  |
| COc1cc2c(cc1OC)[C@@H](c1cc(OC)c(OC)c(OC)c1)[N@+](C)(CCCOC(=O)/C=C(\Cl)C(=O)OCCC[N@+]1(C)CCc3cc(OC)c(OC)c(OC)c3[C@H]1Cc1cc(OC)c(OC)c(OC)c1)CC2.[Cl-].[Cl-] | 9.9 | 113 | 0.053 | 15 |  |  |  |  |  |
| COc1ccc([C@H]2c3cc(OC)c(OC)cc3CC[N@+]2(C)CCCOC(=O)/C=C(\Cl)C(=O)OCCC[N@+]2(C)CCc3cc(OC)c(OC)cc3[C@H]2Cc2cc(OC)c(OC)c(OC)c2)cc1.[Cl-].[Cl-] | 7.4 | 69 | 0.136 | 6 |  |  |  |  |  |
| COc1cc2c(cc1OC)[C@H](c1ccc(F)c(F)c1)[N@@+](C)(CCCOC(=O)/C=C(\Cl)C(=O)OCCC[N@+]1(C)CCc3cc(OC)c(OC)cc3[C@H]1Cc1cc(OC)c(OC)c(OC)c1)CC2.[Cl-].[Cl-] | 4.7 | 72 | 0.09 | 18 |  |  |  |  |  |
| COc1cc2c(cc1OC)[C@H](c1cc(OC)c(OC)c(OC)c1)[N@@+](C)(CCCOC(=O)/C=C(\Cl)C(=O)OCCC[N@+]1(C)CCc3cc(OC)c(OC)cc3[C@H]1Cc1cc(OC)c(OC)c(OC)c1)CC2.[Cl-].[Cl-] (stereo in doubt; 24a) [GANTACURIUM CHLORIDE] |  |  |  | 57 |  |  |  |  | 0.063 |
| COc1cc2c(cc1OC)[C@H](c1cc(OC)c(OC)c(OC)c1)[N@@+](C)(CCCOC(=O)/C=C(\Cl)C(=O)OCCC[N@+]1(C)CCc3cc(OC)c(OC)cc3[C@H]1Cc1cc(OC)c(OC)c(OC)c1)CC2.[Cl-].[Cl-] (stereo in doubt; 24a/24b) [GANTACURIUM CHLORIDE] |  |  |  | 27 |  |  |  |  | 0.163 |
| COc1cc2c(cc1OC)[C@@H](Cc1cc(OC)c(OC)c(OC)c1)[N+](C)(CCCOC(=O)CC/C=C/CCC(=O)OCCC[N+]1(C)CCc3cc(OC)c(OC)cc3[C@H]1Cc1cc(OC)c(OC)c(OC)c1)CC2.[Cl-].[Cl-] (some centres not stated) [MIVACURIUM CHLORIDE] |  |  |  | 24 |  |  |  |  |  |

From ChEMBL document CHEMBL1145796, “Neuromuscular blocking activity and therapeutic potential of mixed-tetrahydroisoquinolinium halofumarates and halosuccinates in rhesus monkeys” (2003)
